Reference: ChEMBL document CHEMBL1955840, “Proteasome inhibitors for cancer therapy” (Bioorg Med Chem, 2012)

How the values were obtained:
[1] = Inhibition of chymotrypsin-like activity of human liver 20S proteasome assessed as release of AMC using Suc-LLVY-AMC fluorogenic substrate after 15 mins preincubation measured every 1.5 mins for 20 mins by fluorescence analysis
Summary of the method: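 Proteasome partially purified from postmortem human liver, 6.7 µg/mL final, in 20 mM Tris–Cl pH 7.5, 0.04% SDS, 5% DMSO; activated by 15 min preincubation at 27 °C. Suc-LLVY-AMC added to 100 µM; AMC fluorescence (ex 360/em 460 nm) read every 1.5 min for 20 min at 27 °C. Rates per inhibitor concentration; IC50 by non-linear regression; mean S.D., n = 3–6.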

Chymotrypsinogen A = Chymotrypsinogen A (Bos taurus, UniProt P00766); experiment: Inhibition of bovine alpha-chymotrypsin
[2] = Inhibition of chymotrypsin-like activity of 20S proteasome in human MOLT4 cells assessed as release of AFC using MeOSuc-Phe-Leu-Phe-AFC substrate after 15 mins measured every 1.5 mins for 20 mins by fluorescence analysis; format: cell-based; details: MOLT-4
Summary of the method: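 Molt-4 human T-cell leukemia cells washed, resuspended at 6 × 10⁶ cells/mL in HEPES-buffered saline (pH 7.0) with KCl, NaCl, glucose, MgSO₄ and Na pyruvate. Fluorogenic AFC substrate at 100 µM, 0.6% DMSO final; incubated at 37 °C; AFC fluorescence (ex 420/em 490 nm) read every 1.5 min for 20 min. IC50 reported as mean S.D., n = 3–6.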

DU-145 = experiment: Antitumor activity against human DU145 cells assessed as cell viability; format: functional, cell-based
Summary of the method: (§1)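 Tumor cell viability IC50 values; averages of two independent experiments, each performed in triplicate.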

[3] = Antitumor activity against rat AT2 cells assessed as cell viability; format: functional, cell-based; summary of the method: as §1
[4] = target: T1, Calpain-1 catalytic subunit (Homo sapiens) (UniProt P07384); experiment: Inhibition of human calpain 1 at 10 uM
T1 sequence (whole entry): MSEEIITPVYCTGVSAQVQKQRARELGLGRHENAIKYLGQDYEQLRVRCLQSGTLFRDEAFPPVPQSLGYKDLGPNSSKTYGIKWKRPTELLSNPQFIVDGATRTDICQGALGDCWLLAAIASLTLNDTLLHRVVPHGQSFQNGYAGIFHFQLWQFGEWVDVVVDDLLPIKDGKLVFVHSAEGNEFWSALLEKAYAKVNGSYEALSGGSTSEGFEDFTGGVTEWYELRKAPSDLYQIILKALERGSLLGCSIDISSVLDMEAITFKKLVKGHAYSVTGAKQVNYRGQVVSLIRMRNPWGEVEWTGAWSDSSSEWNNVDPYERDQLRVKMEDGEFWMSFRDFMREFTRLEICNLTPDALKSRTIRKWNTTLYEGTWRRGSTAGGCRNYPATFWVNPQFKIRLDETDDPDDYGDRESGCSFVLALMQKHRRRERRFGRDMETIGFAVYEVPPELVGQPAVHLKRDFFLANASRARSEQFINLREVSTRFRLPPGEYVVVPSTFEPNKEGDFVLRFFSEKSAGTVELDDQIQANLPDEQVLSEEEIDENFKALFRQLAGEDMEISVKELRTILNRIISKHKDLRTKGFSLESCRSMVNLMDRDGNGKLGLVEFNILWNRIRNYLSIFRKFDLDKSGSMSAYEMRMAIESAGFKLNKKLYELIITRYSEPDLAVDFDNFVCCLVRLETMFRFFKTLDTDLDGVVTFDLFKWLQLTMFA
Summary of the method: (§2)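 Percent inhibition measured at a single 10 µM concentration; averages of two independent experiments, each run in triplicate.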

PANC-1 = experiment: Antitumor activity against human PANC1 cells assessed as cell viability; format: functional, cell-based; summary of the method: as §1
[5] = target: Chymotrypsinogen A (Bos taurus) (UniProt P00766); experiment: Inhibition of bovine alpha-chymotrypsin at 10 uM; summary of the method: as §2
MOLT-4 = experiment: Ratio of IC50 for chymotrypsin-like activity of 20S proteasome in human MOLT4 cells to IC50 for chymotrypsin-like activity of human liver 20S proteasome in cell-free assay; format: cell-based
Summary of the method: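 Cell-permeability index: IC50 against chymotrypsin-like activity in intact Molt-4 cells divided by IC50 against isolated human liver 20S proteasome, both from fluorogenic substrate cleavage assays.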

OVCAR-3 = experiment: Antitumor activity against human OVCAR3 cells assessed as cell viability; format: functional, cell-based; summary of the method: as §1
SK-MEL-5 = experiment: Antitumor activity against human SK-MEL-5 cells assessed as cell viability; format: functional, cell-based; summary of the method: as §1
[6] = tested on: Lewis lung carcinoma cell line; experiment: Antitumor activity against mouse LLC cells assessed as cell viability; format: functional, cell-based; summary of the method: as §1
MCF7 = experiment: Antitumor activity against human MCF7 cells assessed as cell viability; format: functional, cell-based; summary of the method: as §1
[7] = Inhibition of trypsin-like activity of 20S proteasome at 10 uM; summary of the method: as §2

Structure (SMILES) | IC50 [1] [nM] | IC50 (Chymotrypsinogen A) [nM] | IC50 [2] [nM] | inhibition [4] [%] | inhibition [5] [%] | Ratio IC50 (MOLT-4) | inhibition [7] [%] | also measured
CC(C)C[C@@H](C=O)NC(=O)[C@H](CCCN/C(N)=N/[N+](=O)[O-])NC(=O)C(CCCCCCCCN1C(=O)c2ccccc2C1=O)C1CCCC1 (stereo not given in full) | 2 |  |  |  |  |  |  | 
CC(C)C[C@@H](C=O)NC(=O)[C@H](CCCN/C(N)=N/[N+](=O)[O-])NC(=O)C(CCCCCCCCC#N)C1CCCC1 (stereo not given in full) | 6 |  |  |  |  |  |  | 
CC(C)C[C@H](NC(=O)[C@H](CCCN/C(N)=N/[N+](=O)[O-])NC(=O)C(CCCCCCCCC#N)C1CCCC1)C(=O)C(=O)NCCNS(=O)(=O)c1ccccc1 (stereo not given in full) | 1 |  |  |  |  |  |  | 
CC(C)C[C@H](NC(=O)[C@H](CCCN/C(N)=N/[N+](=O)[O-])NC(=O)C(CCCCCCCCC#N)C1CCCC1)B1OC(C)(C)C(C)(C)O1 (stereo not given in full) | 6 |  |  |  |  |  |  | 
CC(C)C[C@H](NC(=O)[C@H](CCCN=C(N)N[N+](=O)[O-])NC(=O)C(CCCCCCCCC#N)C1CCCC1)B1O[C@@H]2[C@@H]3C[C@H](C[C@]2(C)O1)C3(C)C (mixture of isomers) |  | > 10000 |  |  |  |  |  | 
CC(C)C[C@H](NC(=O)[C@H](CCCN/C(N)=N/[N+](=O)[O-])NC(=O)C(CCCCCCCCC#N)C1CCCC1)B1O[C@@H]2[C@@H]3C[C@H](C[C@]2(C)O1)C3(C)C (mixture of isomers) | 3.5 |  | 240 | 2 | 24 | 69 | 0 | IC50 (DU-145): 293 nM; IC50 [3]: > 1000 nM; IC50 (PANC-1): 283 nM; IC50 (OVCAR-3): 69 nM; IC50 (SK-MEL-5): 85 nM; IC50 [6]: 585 nM; IC50 (MCF7): 425 nM
CC(C)C[C@H](NC(=O)[C@H](CCCN/C(N)=N/[N+](=O)[O-])NC(=O)C(CCCCCCCCN1C(=O)c2ccccc2C1=O)C1CCCC1)B1O[C@@H]2[C@@H]3C[C@H](C[C@]2(C)O1)C3(C)C (mixture of isomers) | 3.5 | > 10000 | 70 | 11 | 30 | 20 | 20 | IC50 (DU-145): 167 nM; IC50 [3]: > 1000 nM; IC50 (PANC-1): 184 nM; IC50 (OVCAR-3): 29 nM; IC50 (SK-MEL-5): 82 nM; IC50 [6]: 513 nM; IC50 (MCF7): 292 nM
CC(C)C[C@H](NC(=O)[C@H](CCCN/C(N)=N/[N+](=O)[O-])NC(=O)C(CCCCCCCCC#N)C1CCCC1)B(O)O (mixture of isomers) | 8.7 |  | 7340 |  | 30 | 840 | 5 | 
CC(C)C[C@H](NC(=O)[C@H](CCCNC(=N)N[N+](=O)[O-])NC(=O)C(CCCCCCCCC#N)C1CCCC1)B(O)O (mixture of isomers) |  | > 10000 |  |  |  |  |  | 
CC(C)C[C@H](NC(=O)[C@H](CCCN/C(N)=N/[N+](=O)[O-])NC(=O)C(CCCCCCCCN1C(=O)c2ccccc2C1=O)C1CCCC1)B(O)O (mixture of isomers) | 4.1 | > 10000 | 2830 | 0 | 2 | 690 | 24 | 
